Legend:
[1] = target: Sodium channel protein type 9 subunit alpha (Homo sapiens, UniProt Q15858); assay: Inhibition of human sodium channel Nav1.7 by FRET assay
Procedure, shortened: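 hNav1.7 block was measured in a functional membrane-potential assay read out as FRET between two membrane-associated dyes.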

hERG (KCNH2) = hERG (KCNH2) (Homo sapiens, UniProt Q12809); assay: (§1) Displacement of [35S]MK-0499 from hERG at 10 uM; details: probe [35S]MK-0499
[2] = Plasma clearance in Sprague-Dawley rat at 1 mg/kg, iv or 3 mg/kg, po; assay type: ADME, organism-based
Procedure, shortened: (§2)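 Fasted male Sprague–Dawley rats received 1.0 mg/kg iv through a femoral vein cannula (n = 3) or 3.0 mg/kg po by gavage (n = 3). Serial blood was drawn at 5 min (iv only), 15 and 30 min, and 1, 2, 4, 6 and 8 h. Plasma was protein-precipitated with acetonitrile and analysed by LC–MS/MS.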

[3] = Cmax in Sprague-Dawley rat at 1 mg/kg, iv or 3 mg/kg, po; assay type: ADME, organism-based; details: in vivo; procedure, shortened: as §2
[4] = (§3) Oral bioavailability in Sprague-Dawley rat at 3 mg/kg; assay type: ADME, organism-based; details: Sprague-Dawley, in vivo; procedure, shortened: as §2
[5] = (§4) Half life in Sprague-Dawley rat at 1 mg/kg, iv or 3 mg/kg, po; assay type: ADME, organism-based; details: Sprague-Dawley, in vivo; procedure, shortened: as §2
[6] = target: Voltage-gated inwardly rectifying potassium channel KCNH2 (Homo sapiens, UniProt Q12809); assay: as §1; details: 10 µM
Rattus norvegicus [7] = assay: as §3; assay type: ADME, organism-based; details: in vivo; procedure, shortened: as §2
Rattus norvegicus [8] = assay: as §4; assay type: ADME, organism-based; details: in vivo; procedure, shortened: as §2
Rattus norvegicus [9] = assay: Reversal of allodynia in rat at 10 mg/kg, po after 4 hrs; assay type: functional
Rattus norvegicus [10] = assay: Reversal of allodynia in rat at 10 mg/kg, po after 2 hrs; assay type: functional

Chain of hERG (KCNH2) (Q12809 whole entry): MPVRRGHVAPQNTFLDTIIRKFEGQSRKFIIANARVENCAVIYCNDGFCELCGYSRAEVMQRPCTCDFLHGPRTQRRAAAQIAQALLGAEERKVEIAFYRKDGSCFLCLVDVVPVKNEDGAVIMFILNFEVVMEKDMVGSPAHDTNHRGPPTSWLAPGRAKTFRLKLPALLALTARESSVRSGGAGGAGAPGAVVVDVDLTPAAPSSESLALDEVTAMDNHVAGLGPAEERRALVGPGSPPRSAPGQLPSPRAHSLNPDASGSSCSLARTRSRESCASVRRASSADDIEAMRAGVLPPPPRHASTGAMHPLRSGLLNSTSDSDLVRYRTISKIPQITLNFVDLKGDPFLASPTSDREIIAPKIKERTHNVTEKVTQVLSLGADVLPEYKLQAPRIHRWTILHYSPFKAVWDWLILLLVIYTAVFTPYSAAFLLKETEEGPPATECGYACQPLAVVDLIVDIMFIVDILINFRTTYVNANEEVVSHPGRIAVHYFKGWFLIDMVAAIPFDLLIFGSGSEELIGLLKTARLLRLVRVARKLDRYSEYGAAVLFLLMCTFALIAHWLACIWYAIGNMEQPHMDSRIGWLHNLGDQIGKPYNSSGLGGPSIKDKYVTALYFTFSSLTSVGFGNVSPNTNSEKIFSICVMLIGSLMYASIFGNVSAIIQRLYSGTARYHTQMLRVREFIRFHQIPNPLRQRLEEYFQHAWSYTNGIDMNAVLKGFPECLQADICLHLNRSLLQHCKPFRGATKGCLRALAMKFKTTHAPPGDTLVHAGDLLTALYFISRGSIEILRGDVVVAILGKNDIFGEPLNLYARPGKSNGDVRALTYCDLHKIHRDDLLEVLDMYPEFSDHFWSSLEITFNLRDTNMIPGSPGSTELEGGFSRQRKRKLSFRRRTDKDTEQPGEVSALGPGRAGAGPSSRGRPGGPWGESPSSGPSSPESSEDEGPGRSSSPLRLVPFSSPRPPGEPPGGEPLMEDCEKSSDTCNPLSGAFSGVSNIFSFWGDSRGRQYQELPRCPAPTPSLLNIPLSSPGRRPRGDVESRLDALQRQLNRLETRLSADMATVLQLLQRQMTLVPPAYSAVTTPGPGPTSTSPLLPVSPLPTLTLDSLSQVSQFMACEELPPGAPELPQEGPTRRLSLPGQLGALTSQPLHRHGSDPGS
Chain of Sodium channel protein type 9 subunit alpha (Q15858 whole entry): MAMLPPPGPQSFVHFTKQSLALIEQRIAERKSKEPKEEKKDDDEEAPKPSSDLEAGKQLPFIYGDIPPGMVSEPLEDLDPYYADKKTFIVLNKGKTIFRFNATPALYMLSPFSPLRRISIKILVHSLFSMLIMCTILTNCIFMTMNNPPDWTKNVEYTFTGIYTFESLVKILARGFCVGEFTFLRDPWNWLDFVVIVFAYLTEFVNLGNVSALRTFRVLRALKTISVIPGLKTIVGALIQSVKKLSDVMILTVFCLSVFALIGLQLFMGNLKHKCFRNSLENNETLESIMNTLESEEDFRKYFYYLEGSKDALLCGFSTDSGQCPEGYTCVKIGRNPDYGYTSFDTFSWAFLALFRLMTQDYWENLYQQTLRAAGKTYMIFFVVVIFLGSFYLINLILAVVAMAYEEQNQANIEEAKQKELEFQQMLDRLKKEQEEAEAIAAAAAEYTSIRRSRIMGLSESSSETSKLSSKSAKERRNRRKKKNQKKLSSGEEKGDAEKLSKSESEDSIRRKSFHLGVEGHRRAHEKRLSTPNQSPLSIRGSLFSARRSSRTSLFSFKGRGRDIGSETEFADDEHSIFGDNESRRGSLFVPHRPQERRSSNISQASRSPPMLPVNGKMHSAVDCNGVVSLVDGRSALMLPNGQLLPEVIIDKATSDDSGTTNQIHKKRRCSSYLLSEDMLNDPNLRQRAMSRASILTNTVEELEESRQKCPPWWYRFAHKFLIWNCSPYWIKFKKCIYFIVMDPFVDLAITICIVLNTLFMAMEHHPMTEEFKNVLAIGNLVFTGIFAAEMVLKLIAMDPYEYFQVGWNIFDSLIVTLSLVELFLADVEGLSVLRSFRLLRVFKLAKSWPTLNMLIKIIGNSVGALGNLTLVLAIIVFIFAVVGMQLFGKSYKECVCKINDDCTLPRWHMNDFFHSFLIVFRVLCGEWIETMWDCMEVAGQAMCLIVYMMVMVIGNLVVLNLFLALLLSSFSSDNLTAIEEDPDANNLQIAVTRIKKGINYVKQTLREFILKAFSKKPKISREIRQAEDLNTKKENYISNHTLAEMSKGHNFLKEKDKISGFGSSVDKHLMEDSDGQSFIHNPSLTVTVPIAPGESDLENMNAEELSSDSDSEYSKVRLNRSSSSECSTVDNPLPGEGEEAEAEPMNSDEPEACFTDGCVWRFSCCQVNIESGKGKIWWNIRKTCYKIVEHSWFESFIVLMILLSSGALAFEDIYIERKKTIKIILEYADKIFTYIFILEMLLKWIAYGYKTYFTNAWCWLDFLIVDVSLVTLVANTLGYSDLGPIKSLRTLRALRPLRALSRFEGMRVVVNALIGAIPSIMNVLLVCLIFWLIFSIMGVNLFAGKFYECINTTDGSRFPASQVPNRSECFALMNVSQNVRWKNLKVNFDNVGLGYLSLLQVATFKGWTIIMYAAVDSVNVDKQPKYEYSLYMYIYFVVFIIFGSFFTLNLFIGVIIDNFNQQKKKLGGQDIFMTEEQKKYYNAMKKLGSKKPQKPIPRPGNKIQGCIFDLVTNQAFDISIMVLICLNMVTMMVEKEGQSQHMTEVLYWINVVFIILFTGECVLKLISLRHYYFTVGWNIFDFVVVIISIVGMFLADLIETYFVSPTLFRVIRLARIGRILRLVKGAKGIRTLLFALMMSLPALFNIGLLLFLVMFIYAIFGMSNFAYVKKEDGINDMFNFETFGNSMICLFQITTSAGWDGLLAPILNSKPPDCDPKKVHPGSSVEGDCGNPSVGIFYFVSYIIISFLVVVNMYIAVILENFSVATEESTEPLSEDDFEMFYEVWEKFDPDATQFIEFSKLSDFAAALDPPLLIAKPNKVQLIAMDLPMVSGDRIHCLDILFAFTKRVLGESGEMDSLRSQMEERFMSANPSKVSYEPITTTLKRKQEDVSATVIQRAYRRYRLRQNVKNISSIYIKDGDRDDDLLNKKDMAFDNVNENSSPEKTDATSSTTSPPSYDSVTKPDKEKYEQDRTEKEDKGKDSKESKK
Chain of Voltage-gated inwardly rectifying potassium channel KCNH2 (Q12809 whole entry): as the sequence (Q12809 whole entry) above

IC50 [1] | clearance [2] | Cmax [3] | bioavailability [4] | half-life [5] | F (Rattus norvegicus [7]) | t1/2 (Rattus norvegicus [8]) | Structure (SMILES) | inhibition at 10 µM (hERG (KCNH2)) | Inhibition [6] | Activity (Rattus norvegicus [9]) | Activity (Rattus norvegicus [10])
203 nM | 23 mL/min/kg | 330 nM | 42% | 150 min | – | – | CC(C)N1C(=O)[C@H](NC(=O)[C@@H](Cc2ccccc2OC(F)(F)F)NC(=O)C(C)(C(F)(F)F)C(F)(F)F)CCc2ccccc21 | 10% | – | – | –
290 nM | 19 mL/min/kg | 740 nM | 68% | 120 min | – | – | CC(C)N1C(=O)[C@H](NC(=O)[C@@H](Cc2c(F)cccc2F)NC(=O)c2ccc(F)cc2C(F)(F)F)CCc2cc(Cl)ccc21 | 7% | – | 35% | 18%
232 nM | 32 mL/min/kg | 260 nM | 42% | 132 min | – | – | CC(C)N1C(=O)[C@H](NC(=O)[C@@H](Cc2cc(F)ccc2F)NC(=O)c2ccc(F)cc2C(F)(F)F)CCc2cc(Cl)ccc21 | 10% | – | 61% | 55%
108 nM | 13 mL/min/kg | – | 31% | 180 min | – | – | CC(C)N1C(=O)[C@H](NC(=O)[C@@H](Cc2ccccc2OC(F)(F)F)NC(=O)OC(C)(C)C)CCc2cc(Cl)ccc21 | 32% | – | – | –
94 nM | 66 mL/min/kg | 240 nM | 50% | 126 min | – | – | CC(C)N1C(=O)[C@H](NC(=O)[C@@H](Cc2ccccc2OC(F)(F)F)NC(=O)c2ccc(F)cc2)CCc2ccccc21 | 26% | – | – | –
22 nM | 43 mL/min/kg | 150 nM | 18% | 90 min | – | – | CC(C)N1C(=O)[C@H](NC(=O)[C@@H](Cc2ccccc2OC(F)(F)F)NC(=O)c2ccccc2)CCc2ccccc21 | 83% | – | – | –
146 nM | – | – | – | – | – | – | CC(C)N1C(=O)[C@H](NC(=O)[C@@H](Cc2cccc(F)c2F)NC(=O)c2ccc(F)cc2C(F)(F)F)CCc2cc(Cl)ccc21 | 3% | – | – | –
107 nM | 12 mL/min/kg | 1470 nM | 70% | 174 min | – | – | CC(C)N1C(=O)[C@H](NC(=O)[C@@H](Cc2c(Cl)cccc2Cl)NC(=O)c2ccc(F)cc2C(F)(F)F)CCc2cc(Cl)ccc21 | 20% | – | 9% | 14%
177 nM | 43 mL/min/kg | 550 nM | 60% | 72 min | – | – | CC(C)N1C(=O)[C@H](NC(=O)[C@@H](Cc2ccccc2OC(F)(F)F)NC(=O)c2ccccn2)CCc2ccccc21 | 61% | – | – | –
79 nM | 24 mL/min/kg | – | – | 84 min | 27% | – | CC(C)N1C(=O)C(NC(=O)[C@@H](Cc2ccccc2OC(F)(F)F)NC(=O)OC(C)(C)C)CCc2cccnc21 (stereo in doubt; 25) | – | 18% | – | –

Further lines, the compound ahead of its results:

Structure (SMILES) | IC50 [1] | clearance [2] | Cmax [3] | bioavailability [4] | half-life [5] | F (Rattus norvegicus [7]) | t1/2 (Rattus norvegicus [8]) | inhibition at 10 µM (hERG (KCNH2)) | Inhibition [6] | Activity (Rattus norvegicus [9]) | Activity (Rattus norvegicus [10])
CC(C)N1C(=O)[C@H](NC(=O)[C@@H](Cc2ccccc2OC(F)(F)F)NC(=O)c2ccncc2)CCc2ccccc21 | 453 nM | – | – | – | – | – | – | 44% | – | – | –
CC(C)N1C(=O)[C@H](NC(=O)[C@@H](Cc2ccccc2OC(F)(F)F)NC(=O)c2cncnc2)CCc2ccccc21 | > 1000 nM | – | – | – | – | – | – | – | – | – | –
CC(C)N1C(=O)C(NC(=O)[C@@H](Cc2ccccc2OC(F)(F)F)NC(=O)OC(C)(C)C)CCc2cccnc21 (stereo in doubt; 24) | 80 nM | – | – | – | – | 4% | 1.9 h | – | 7% | – | –
CC(C)N1C(=O)[C@H](NC(=O)[C@@H](Cc2ccccc2OC(F)(F)F)NC(=O)c2ccccc2C(F)(F)F)CCc2ccccc21 | 98 nM | – | – | – | – | – | – | 0% | – | – | –
CC(C)N1C(=O)[C@H](NC(=O)[C@@H](Cc2ccccc2OC(F)(F)F)NC(=O)c2ccc(C(F)(F)F)cc2)CCc2ccccc21 | 175 nM | – | – | – | – | – | – | 43% | – | – | –
CC(C)N1C(=O)[C@H](NC(=O)[C@@H](Cc2ccccc2OC(F)(F)F)NC(=O)c2ccc(F)cc2C(F)(F)F)CCc2ccccc21 | 128 nM | 51 mL/min/kg | 430 nM | 86% | 156 min | – | – | 31% | – | – | –
CC(C)N1C(=O)[C@H](NC(=O)[C@@H](Cc2ccccc2OC(F)(F)F)NC(=O)OC(C)(C)C)CCc2ccccc21 | – | – | – | – | – | – | – | 17% | – | – | –
CC(C)N1C(=O)[C@H](NC(=O)[C@@H](Cc2ccccc2OC(F)(F)F)NC(=O)C(F)(F)F)CCc2ccccc21 | 868 nM | – | – | – | – | – | – | 40% | – | – | –
CC(C)N1C(=O)[C@H](NC(=O)[C@@H](Cc2ccccc2OC(F)(F)F)NC(=O)c2ccc(F)cc2C(F)(F)F)CCc2cc(Cl)ccc21 | 169 nM | 29 mL/min/kg | 520 nM | 65% | 156 min | – | – | 7% | – | – | –
CC(C)N1C(=O)[C@H](NC(=O)[C@@H](Cc2ccccc2OC(F)(F)F)NC(=O)c2ncccn2)CCc2ccccc21 | > 1000 nM | – | – | – | – | – | – | 15% | – | – | –
CC(C)N1C(=O)[C@H](NC(=O)[C@@H](Cc2ccccc2OC(F)(F)F)NC(=O)OC(C)(C)C)COc2ccccc21 | 44 nM | 40 mL/min/kg | – | 25% | 120 min | – | – | 17% | – | – | –
CC(C)N1C(=O)[C@H](NC(=O)[C@@H](Cc2ccc(F)cc2F)NC(=O)c2ccc(F)cc2C(F)(F)F)CCc2cc(Cl)ccc21 | > 1000 nM | – | – | – | – | – | – | – | – | – | –
CC(C)N1C(=O)[C@H](NC(=O)[C@@H](Cc2ccccc2F)NC(=O)c2ccc(F)cc2C(F)(F)F)CCc2cc(Cl)ccc21 | 30 nM | 44 mL/min/kg | 330 nM | 90% | 168 min | – | – | 32% | – | 28% | 56%
CC(C)N1C(=O)[C@H](NC(=O)[C@@H](Cc2ccccc2OC(F)(F)F)NC(=O)C(C)(C)C)CCc2ccccc21 | 131 nM | 31 mL/min/kg | 140 nM | 16% | 108 min | – | – | 18% | – | – | –
CC(=O)N[C@H](Cc1ccccc1OC(F)(F)F)C(=O)N[C@@H]1CCc2ccccc2N(C(C)C)C1=O | > 1000 nM | – | – | – | – | – | – | 9% | – | – | –

Source: ChEMBL document CHEMBL1140523, “Benzazepinone Nav1.7 blockers: potential treatments for neuropathic pain” (Bioorg Med Chem Lett, 2007)
